Legend:
Lung [1] = assay: Biodistribution in lung of C.B.-17/Icr +/+ Jcl mouse xenografted with human LNCAP and PC3 cells at 25.9 MBq, iv after 6 hrs; format: ADME, organism-based; conditions: in vivo
Outline: (§1)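 Radioiodinated (¹²⁵I) tracer given by tail-vein injection to mice bearing LNCaP (left shoulder) and PC-3 (right shoulder) xenografts, 22–24 g, grown to about 5–10 mm. Groups of n=4 were decapitated at 2 min, 30 min, 1 h, 3 h or 6 h. Tissues were weighed and counted, and uptake was expressed as %ID/g (mean ± SD).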

Kidney [2] = assay: Biodistribution in kidney of C.B.-17/Icr +/+ Jcl mouse xenografted with human LNCAP and PC3 cells at 25.9 MBq, iv after 30 mins in presence of 2-PMPA; format: ADME, organism-based; conditions: in vivo, 0.5 h
Outline: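 Blocking study: ¹²⁵I-labelled tracer coinjected iv by tail vein with 2-PMPA (50 mg/kg) in LNCaP/PC-3 xenograft-bearing mice (22–24 g). Mice decapitated 30 min after injection; tissues weighed and counted; uptake as %ID/g.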

Blood = assay: Biodistribution in blood of C.B.-17/Icr scid/scid Jcl mouse xenografted with human LNCAP and PC3 cells at 25.9 MBq, iv after 30 mins; format: ADME, organism-based; conditions: in vivo, 0.5 h
Liver [3] = assay: Biodistribution in liver of C.B.-17/Icr […] Jcl mouse xenografted with human LNCAP and PC3 cells at 25.9 MBq, iv after 30 mins; format: ADME, organism-based; conditions: in vivo, 0.5 h
Outline: (§2)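 ¹²⁵I-labelled tracer given iv by tail vein to mice (22–24 g) bearing LNCaP (left shoulder) and PC-3 (right shoulder) xenografts of about 5–10 mm, grown from 1–5 × 10⁶ cells in 1:1 Matrigel. n=4 per time point; decapitated at 2 min, 30 min, 1, 3, 6 h. Tissues weighed and counted; uptake as %ID/g, mean ± SD.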

Serum = assay: Drug degradation in C.B.-17/Icr +/+ Jcl mouse serum after 18 hrs; format: ADME, cell-free
Outline: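 Serum came from heart blood of isoflurane-anesthetized male C.B.-17/Icr +/+ mice (20–22 g), centrifuged at 1,500 × g and stored at −80 °C. ¹²⁵I tracer was incubated in serum at 37 °C, then methanol was added. The sample was centrifuged at 5,000 × g, passed through a 0.45 μm filter, and analyzed by radio-HPLC for intact tracer versus degradation peaks.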

Heart = assay: Biodistribution in heart of C.B.-17/Icr +/+ Jcl mouse xenografted with human LNCAP and PC3 cells at 25.9 MBq, iv after 2 mins; format: ADME, organism-based; conditions: in vivo; outline: as §2
Intestine [4] = assay: Biodistribution in intestine of C.B.-17/Icr […] Jcl mouse xenografted with human LNCAP and PC3 cells at 25.9 MBq, iv after 6 hrs; format: ADME, organism-based; conditions: in vivo; outline: as §2
Thyroid gland = assay: Biodistribution in thyroid of C.B.-17/Icr +/+ Jcl mouse xenografted with human LNCAP and PC3 cells at 25.9 MBq, iv after 2 mins; format: ADME, organism-based; conditions: in vivo; outline: as §1
[5] = Ratio of drug level in human LNCAP cells xenografted in C.B.-17/Icr +/+ Jcl mouse to blood of C.B.-17/Icr +/+ Jcl mouse xenografted with human LNCAP and PC3 cells at 25.9 MBq, iv after 1 hr; format: ADME, organism-based; conditions: LNCAP tumour xenograft relative to blood
Outline: (§3)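 Tumor-to-blood and tumor-to-muscle ratios were calculated from %ID/g values in ¹²⁵I-tracer biodistribution in LNCaP/PC-3 xenografted mice. Tail-vein dosing, n=4 per time point, sacrifice at 2 min, 30 min, 1, 3 or 6 h.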

Lung [6] = assay: Biodistribution in lung of C.B.-17/Icr +/+ Jcl mouse xenografted with human LNCAP and PC3 cells at 25.9 MBq, iv after 30 mins; format: ADME, organism-based; conditions: in vivo, 0.5 h; outline: as §1
Lung [7] = assay: Biodistribution in lung of C.B.-17/Icr +/+ Jcl mouse xenografted with human LNCAP and PC3 cells at 25.9 MBq, iv after 3 hrs; format: ADME, organism-based; conditions: in vivo; outline: as §1
LNCaP [8] = assay: Biodistribution in LNCAP cells in C.B.-17/Icr +/+ Jcl mouse xenografted with human LNCAP and PC3 cells at 25.9 MBq, iv after 1 hr; format: ADME, organism-based; conditions: in vivo; outline: as §2
LNCaP [9] = assay: Biodistribution in LNCAP cells in C.B.-17/Icr +/+ Jcl mouse xenografted with human LNCAP and PC3 cells at 25.9 MBq, iv after 2 mins; format: ADME, organism-based; conditions: in vivo; outline: as §2
Stomach = assay: Biodistribution in stomach of C.B.-17/Icr +/+ Jcl mouse xenografted with human LNCAP and PC3 cells at 25.9 MBq, iv after 2 mins; format: ADME, organism-based; conditions: in vivo; outline: as §1
Muscle tissue = assay: Biodistribution in muscle of C.B.-17/Icr +/+ Jcl mouse xenografted with human LNCAP and PC3 cells at 25.9 MBq, iv after 3 hrs; format: ADME, organism-based; conditions: in vivo; outline: as §1
Spleen [10] = assay: Biodistribution in spleen of C.B.-17/Icr +/+ Jcl mouse xenografted with human LNCAP and PC3 cells at 25.9 MBq, iv after 3 hrs; format: ADME, organism-based; conditions: in vivo; outline: as §1
Nucleic Acid [11] = assay: Ratio of drug level in human LNCAP cells xenografted in C.B.-17/Icr +/+ Jcl mouse to muscle of C.B.-17/Icr +/+ Jcl mouse xenografted with human LNCAP and PC3 cells at 25.9 MBq, iv after 30 mins; format: ADME, organism-based; conditions: in vivo, 0.5 h; outline: as §3
Kidney [12] = assay: Biodistribution in kidney of C.B.-17/Icr […] Jcl mouse xenografted with human LNCAP and PC3 cells at 25.9 MBq, iv after 2 mins; format: ADME, organism-based; conditions: in vivo; outline: as §2
Nucleic Acid [13] = assay: Ratio of drug level in human LNCAP cells to human PC3 cells xenografted in C.B.-17/Icr […] Jcl mouse at 25.9 MBq, iv after 30 mins; format: ADME, organism-based; conditions: in vivo, 0.5 h
PC-3 [14] = assay: Biodistribution in PC3 cells in C.B.-17/Icr +/+ Jcl mouse xenografted with human LNCAP and PC3 cells at 25.9 MBq, iv after 6 hrs; format: ADME, organism-based; conditions: in vivo; outline: as §2
Nucleic Acid [15] = assay: Ratio of drug level in human PC3 cells xenografted in C.B.-17/Icr +/+ Jcl mouse to muscle of C.B.-17/Icr +/+ Jcl mouse xenografted with human LNCAP and PC3 cells at 25.9 MBq, iv after 2 mins; format: ADME, organism-based; conditions: in vivo
Outline: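 Mice (22–24 g) carried PC-3 (right shoulder) and LNCaP (left shoulder) tumors, raised by injecting 1–5 × 10⁶ cells in 1:1 PBS/Matrigel and used at about 5–10 mm diameter. [¹²⁵I]-tracer was given via the tail vein, n=4 per time point, and mice were decapitated at 2 min, 30 min, 1, 3 or 6 h. Tissues were weighed and γ-counted as %ID/g. Tumor/blood and tumor/muscle ratios were taken from %ID/g, mean ± SD.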

Liver [16] = assay: Biodistribution in liver of C.B.-17/Icr […] Jcl mouse xenografted with human LNCAP and PC3 cells at 25.9 MBq, iv after 2 mins; format: ADME, organism-based; conditions: in vivo; outline: as §2
PC-3 [17] = assay: Biodistribution in PC3 cells in C.B.-17/Icr +/+ Jcl mouse xenografted with human LNCAP and PC3 cells at 25.9 MBq, iv after 3 hrs; format: ADME, organism-based; conditions: in vivo; outline: as §2
Intestine [18] = assay: Biodistribution in intestine of C.B.-17/Icr +/+ Jcl mouse xenografted with human LNCAP and PC3 cells at 25.9 MBq, iv after 1 hr; format: ADME, organism-based; conditions: in vivo; outline: as §2
Spleen [19] = assay: Biodistribution in spleen of C.B.-17/Icr +/+ Jcl mouse xenografted with human LNCAP and PC3 cells at 25.9 MBq, iv after 30 mins; format: ADME, organism-based; conditions: in vivo, 0.5 h; outline: as §1

## O=C(O)CC[C@H](NC(=O)N[C@@H](CSC1CC(=O)N(CCCC[C@H](NC(=O)CNC(=O)c2cccc([125I])c2)C(=O)O)C1=O)C(=O)O)C(=O)O (stereo not given in full)
Lung [1]
  Drug uptake: 0.9 % ID/g
Kidney [2]
  Drug uptake: Not Active
Blood
  Drug uptake: 1.5 % ID/g
Liver [3]
  Drug uptake: 13.7 % ID/g
Serum
  Stability: Unstable
Heart
  Drug uptake: 5.4 % ID/g
Intestine [4]
  Drug uptake: 5.3 % ID/g
Thyroid gland
  Drug uptake: 0.02 %ID
[5]
  Kp at 1 h: 6.9
Lung [6]
  Drug uptake: 2.9 % ID/g
Lung [7]
  Drug uptake: 1.2 % ID/g
LNCaP [8]
  Drug uptake: 7 % ID/g
LNCaP [9]
  Drug uptake: 4.2 % ID/g
Stomach
  Drug uptake: 0.7 %ID/g
Muscle tissue
  Drug uptake: 0.2 % ID/g
Spleen [10]
  Drug uptake: 16.1 % ID/g
Nucleic Acid [11]
  Ratio: 11.1
Kidney [12]
  Drug uptake: 68.1 % ID/g
Nucleic Acid [13]
  Ratio: 10.1
PC-3 [14]
  Drug uptake: 0.2 % ID/g
Nucleic Acid [15]
  Ratio: 1.9
Liver [16]
  Drug uptake: 22.5 % ID/g
PC-3 [17]
  Drug uptake: 0.3 % ID/g
Intestine [18]
  Drug uptake: 16.5 % ID/g
Spleen [19]
  Drug uptake: 43.3 % ID/g
